Experimental findings from article PMC7067668 (Journal of biological inorganic chemistry : JBIC : a …, 2019) are described below.

One data set concerns B16F10 cells. The data set can be described thus: Cell uptake and internalization. It is filed as cell-based, mouse. As to conditions: co-incubation with 10 μg unlabeled LLP2A-PEG4 per well, n = 3. An outline of the steps:
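Radiotracer uptake in B16F10 cells, grown in DMEM with 10% FBS at 37°C, 5% CO2, seeded at 200,000 cells/well 24 h before. Cells were rinsed with HBSS, then given DMEM with 0.1% BSA and 1 mM Mn²⁺ plus ~74 kBq/well Al¹⁸F- or ⁶⁸Ga-labeled test compound, with or without 10 μg/well unlabeled peptide. Sampling was at 0.5, 1, 2 h (⁶⁸Ga) or up to 4 h (¹⁸F). Cells were PBS-washed and gamma-counted.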

For another data set, the system named is B16F10 xenografts. The data set can be described thus: Micro-PET imaging, B16F10 xenografts. Format: in vivo, mouse. As to conditions: co-injection of 100 μg unlabeled LLP2A-PEG4; 4 mice per group. An outline of the steps:
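Female C57BL/6 mice bore subcutaneous right-shoulder B16F10 grafts (one million cells). They received intravenous Al¹⁸F- or ⁶⁸Ga-labeled test compound, 5.5–7.4 MBq (100–200 pmol), co-injected with 100 μg unlabeled peptide. Static small-animal PET was acquired under 2% isoflurane at 0.5, 1, 2 h p.i. (plus 4 h for ¹⁸F).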

Data set [1] has as its system mice bearing B16F10 xenografts. The data set can be described thus: Ex vivo biodistribution. Format: in vivo, mouse. As to conditions: n = 5; for liver uptake: i.v. 5.5–7.4 MBq (100–200 pmol). An outline of the steps: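 Female C57BL/6 mice (four weeks old) carried subcutaneous right-shoulder B16F10 grafts (one million cells in PBS). Radiolabeled test compound was injected intravenously at 5.5–7.4 MBq (100–200 pmol), with or without 100 μg unlabeled peptide. Mice were sacrificed at 0.5, 1, 2 h p.i. (4 h for the ¹⁸F tracer). Organs and tumor were weighed and gamma-counted, expressed as %ID/g, n = 5.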

The next data set has as its system A375 xenografts. The data set can be described thus: Micro-PET imaging, VLA-4-negative A375 xenografts. Format: in vivo, mouse. As to conditions: BALB/c nude mice, 0.5 h, 1 h, 2 h p.i., 5.5–7.4 MBq. In short, it runs like this: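 Female BALB/c nude mice carried subcutaneous right-shoulder A375 (VLA-4-negative) grafts of one million cells in PBS. ⁶⁸Ga-labeled test compound was injected intravenously at 5.5–7.4 MBq (100–200 pmol). Static small-animal PET was acquired under 2% isoflurane anesthesia at 0.5, 1 and 2 h p.i.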

Starred links: 1 amine or outer side, 2 acyl side, 3 side chain; linkers in the order of their positions; H or OH if unused. Non-standard residues stand in square brackets, D forms with d. Residues, ends and D or L forms follow the SMILES beside them. *: point of attachment. NOTA(2S-Bn(4-NHCS)) = O=C(O)CN1CCN(CC(=O)O)C[C@H](Cc2ccc(NC(=S)*)cc2)N(CC(=O)O)CC1; NH(CH2CH2O)4CH2CO = O=C(COCCOCCOCCOCCN[*:1])[*:2]; Acryloyl(3-(3-pyridyl),E) = O=C(/C=C/c1cccnc1)*; X1 = O=C(Cc1ccc(N[*:1])cc1)[*:2]; Aad = N[C@@H](CCCC(=O)O)C(=O)O; NH(2-Me-phenyl) = Cc1ccccc1N*; Ac6c = NC1(C(=O)O)CCCCC1; CO = O=C([*:1])[*:2]

As to `Cc1ccccc1NC(=O)Nc1ccc(CC(=O)N[C@@H](CCCCNC(=O)/C=C/c2cccnc2)C(=O)N[C@@H](CCCC(=O)O)C(=O)NC2(C(=O)NCCOCCOCCOCCOCC(=O)N[C@@H](CCCCNC(=S)Nc3ccc(C[C@H]4CN(CC(=O)O)CCN(CC(=O)O)CCN4CC(=O)O)cc3)C(N)=O)CCCCC2)cc1` [Al^18F-NOTA-PEG4-LLP2A] ({NH(2-Me-phenyl)-CO}-[X1]K(Acryloyl(3-(3-pyridyl),E))[Aad][Ac6c][NH(CH2CH2O)4CH2CO]K(NOTA(2S-Bn(4-NHCS)))-NH2), the “reduction of cell uptake by blocking dose” value with B16F10 cells is 61.7%. For the same compound, in the data set on B16F10 xenografts, the “activity accumulation in B16F10 xenografts with blocking agent (PET)” value is given as “significantly reduced”.

On to `Cc1ccccc1NC(=O)Nc1ccc(CC(=O)N[C@@H](CCCCNC(=O)/C=C/c2cccnc2)C(=O)N[C@@H](CCCC(=O)O)C(=O)NC2(C(=O)NCCOCCOCCOCCOCC(=O)N[C@@H](CCCCNC(=S)Nc3ccc(C[C@H]4CN(CC(=O)O)CCN(CC(=O)O)CCN4CC(=O)O)cc3)C(N)=O)CCCCC2)cc1` [^68Ga-NOTA-PEG4-LLP2A, metal not drawn] ({NH(2-Me-phenyl)-CO}-[X1]K(Acryloyl(3-(3-pyridyl),E))[Aad][Ac6c][NH(CH2CH2O)4CH2CO]K(NOTA(2S-Bn(4-NHCS)))-NH2), for which the “reduction of cell uptake by blocking dose” value with B16F10 cells is 79.2%. The bone uptake in data set [1] (0.5 h p.i., B16F10 tumor mice) turned out to be 5.75 ± 2.04 %ID/g. The compound also returned a tumor uptake in data set [1] (0.5 h p.i.) of 6.77 ± 1.77 %ID/g. In addition, in data set [1] (1 h p.i., B16F10 tumor mice), the liver uptake amounted to 15.3 ± 1.7 %ID/g. For the same compound, the tumor-to-blood ratio in data set [1] (1 h p.i.) is 3.3 ± 0.5. In data set [1] (2 h p.i., B16F10 tumor mice), the colon uptake was 2.1 ± 0.2 %ID/g, the kidney uptake came to 4.5 ± 0.3 %ID/g and the liver uptake is 8.0 ± 0.8 %ID/g. In addition, the tumor-to-blood ratio in data set [1] (2 h p.i.) is 7.3 ± 0.6. Further, in the data set on B16F10 xenografts, the “activity accumulation in B16F10 xenografts with blocking agent (PET)” value is reported as “significantly reduced”. In the data set with A375 xenografts, the “accumulation in VLA-4-negative A375 xenografts (PET)” value is “did not show specific accumulation”.
